In assay [1] the test system is Calf thymus DNA. Kind of assay: Binding affinity to calf thymus DNA assessed as decrease in absorbance at 20 uM by UV-visible spectrophotometry. The format is nucleic-acid assay. Particulars: Bos taurus. The method in brief: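 Compound at […], with or without CT-DNA at […], in 1 mL BPE buffer pH 7.1 in a 10 mm quartz cuvette. Spectra scanned 230–500 nm against a blank holding the same DNA concentration in the same buffer. Drug/DNA ratio 1; DMSO stocks diluted into buffer.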

Assay [2] concerns the target DNA topoisomerase 2-alpha (Homo sapiens) (UniProt P11388). Kind of assay: Inhibition of human recombinant topoisomerase 2-mediated relaxation of supercoiled […] by agarose gel electrophoresis. In short, it runs like this:
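Supercoiled pUC19 (350 ng) preincubated with compound at […], or etoposide at 20 or 50, before adding 10 units human topoisomerase II; 37 °C for 45 min in cleavage buffer. Stopped with SDS 0.25% plus proteinase K, 30 min at 50 °C. Run on 1% agarose containing ethidium bromide, 2 h at 120 V in TBE.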

A further assay concerns L1210. Kind of assay: Cytotoxicity against mouse L1210 cells. The format is functional, cell-based. In short, it runs like this:
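Mouse leukemia L1210 cells grown in RPMI 1640 with 10% FCS, 2 mM glutamine, penicillin/streptomycin and 10 mM HEPES pH 7.4. Exposed 48 h to nine graded drug concentrations in triplicate. Read by microculture tetrazolium assay. IC50 is the concentration that halves absorbance relative to untreated cells; mean of 3.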

The test system of assay [3] is Calf thymus DNA. In words: Binding affinity to calf thymus DNA assessed as change in melting temperature. The format is nucleic-acid assay. To be noted: Bos taurus. In short, it runs like this:
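CT-DNA ([…] as printed) in 1 mL BPE buffer pH 7.1 (6 mM Na2HPO4, 2 mM NaH2PO4, 1 mM EDTA), alone or with drug at base pair/drug ratio 1. A260 recorded every min, 20–100 °C at 1 °C/min, Peltier-controlled. Tm taken as midpoint of hyperchromic double- to single-strand transition; ΔTm relative to DNA alone.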

Assay [4] concerns the target T1, DNA topoisomerase 1 (Homo sapiens) (UniProt P11387).
T1 sequence (whole entry): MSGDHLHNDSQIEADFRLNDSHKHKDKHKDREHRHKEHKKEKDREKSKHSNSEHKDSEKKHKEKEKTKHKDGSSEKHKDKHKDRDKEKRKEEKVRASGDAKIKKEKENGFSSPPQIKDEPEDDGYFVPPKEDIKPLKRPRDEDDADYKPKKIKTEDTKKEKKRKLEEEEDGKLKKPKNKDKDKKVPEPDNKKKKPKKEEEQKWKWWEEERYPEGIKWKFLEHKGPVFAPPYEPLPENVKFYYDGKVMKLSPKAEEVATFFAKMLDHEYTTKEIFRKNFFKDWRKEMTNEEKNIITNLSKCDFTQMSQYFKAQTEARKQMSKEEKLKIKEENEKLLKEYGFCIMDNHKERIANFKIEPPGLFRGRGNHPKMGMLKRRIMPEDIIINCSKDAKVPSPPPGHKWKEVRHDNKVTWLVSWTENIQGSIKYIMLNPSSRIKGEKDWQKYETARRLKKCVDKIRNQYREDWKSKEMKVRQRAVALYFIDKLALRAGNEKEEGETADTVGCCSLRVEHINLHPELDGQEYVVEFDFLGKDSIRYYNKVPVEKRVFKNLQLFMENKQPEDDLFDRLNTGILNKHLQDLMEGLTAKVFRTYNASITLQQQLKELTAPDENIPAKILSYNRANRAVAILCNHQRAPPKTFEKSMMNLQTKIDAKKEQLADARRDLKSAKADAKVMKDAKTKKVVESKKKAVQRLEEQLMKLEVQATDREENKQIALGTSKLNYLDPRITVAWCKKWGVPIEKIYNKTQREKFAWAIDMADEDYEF
Kind of assay: Inhibition of human recombinant topoisomerase 1-mediated relaxation of supercoiled pUC19 at 1 to 5 uM by agarose gel electrophoresis.

Assay [5] has as its system Calf thymus DNA. In words: Binding affinity to calf thymus DNA assessed as decrease in fluorescence intensity at 20 uM by fluorescence spectrophotometry. The assay is classed as nucleic-acid assay. To be noted: Bos taurus. The method in brief: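 Fluorescent compound at […] in 1 mL BPE buffer pH 7.1, with or without […] CT-DNA, in a 10 mm quartz cuvette. Excitation at 268, 275 or 285 nm depending on compound; emission spectra scanned.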

Assay [6] addresses T1, DNA topoisomerase 1 (Homo sapiens). In words: Inhibition of human recombinant topoisomerase 1-mediated relaxation of supercoiled pUC19 by agarose gel electrophoresis.
Assay [7] concerns Calf thymus DNA. Kind of assay: Binding affinity to calf thymus DNA assessed as circular dichroism at 50 uM by J810 Jasco spectrophotometer. The assay is classed as nucleic-acid assay. Particulars: Bos taurus. The method in brief: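 CT-DNA deproteinized with SDS and dialyzed against 1 mM sodium cacodylate pH 7.0. Drug at […], with or without […] base pairs CT-DNA, in 1 mL 1 mM sodium cacodylate pH 7.0. CD spectra recorded 500–230 nm at 0.1 nm resolution.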
(In general: Circular dichroism is widely used to follow secondary structure.)

By IC50 is commonly meant the concentration that gives 50% inhibition. A low value points to higher potency. One may read the ΔTm as the shift of the melting midpoint relative to a reference.

Activity calls are given as the source filed them. The rule behind the calls is not given here.

DNA topoisomerase 2-alpha (Homo sapiens), sequence (P11388 whole entry): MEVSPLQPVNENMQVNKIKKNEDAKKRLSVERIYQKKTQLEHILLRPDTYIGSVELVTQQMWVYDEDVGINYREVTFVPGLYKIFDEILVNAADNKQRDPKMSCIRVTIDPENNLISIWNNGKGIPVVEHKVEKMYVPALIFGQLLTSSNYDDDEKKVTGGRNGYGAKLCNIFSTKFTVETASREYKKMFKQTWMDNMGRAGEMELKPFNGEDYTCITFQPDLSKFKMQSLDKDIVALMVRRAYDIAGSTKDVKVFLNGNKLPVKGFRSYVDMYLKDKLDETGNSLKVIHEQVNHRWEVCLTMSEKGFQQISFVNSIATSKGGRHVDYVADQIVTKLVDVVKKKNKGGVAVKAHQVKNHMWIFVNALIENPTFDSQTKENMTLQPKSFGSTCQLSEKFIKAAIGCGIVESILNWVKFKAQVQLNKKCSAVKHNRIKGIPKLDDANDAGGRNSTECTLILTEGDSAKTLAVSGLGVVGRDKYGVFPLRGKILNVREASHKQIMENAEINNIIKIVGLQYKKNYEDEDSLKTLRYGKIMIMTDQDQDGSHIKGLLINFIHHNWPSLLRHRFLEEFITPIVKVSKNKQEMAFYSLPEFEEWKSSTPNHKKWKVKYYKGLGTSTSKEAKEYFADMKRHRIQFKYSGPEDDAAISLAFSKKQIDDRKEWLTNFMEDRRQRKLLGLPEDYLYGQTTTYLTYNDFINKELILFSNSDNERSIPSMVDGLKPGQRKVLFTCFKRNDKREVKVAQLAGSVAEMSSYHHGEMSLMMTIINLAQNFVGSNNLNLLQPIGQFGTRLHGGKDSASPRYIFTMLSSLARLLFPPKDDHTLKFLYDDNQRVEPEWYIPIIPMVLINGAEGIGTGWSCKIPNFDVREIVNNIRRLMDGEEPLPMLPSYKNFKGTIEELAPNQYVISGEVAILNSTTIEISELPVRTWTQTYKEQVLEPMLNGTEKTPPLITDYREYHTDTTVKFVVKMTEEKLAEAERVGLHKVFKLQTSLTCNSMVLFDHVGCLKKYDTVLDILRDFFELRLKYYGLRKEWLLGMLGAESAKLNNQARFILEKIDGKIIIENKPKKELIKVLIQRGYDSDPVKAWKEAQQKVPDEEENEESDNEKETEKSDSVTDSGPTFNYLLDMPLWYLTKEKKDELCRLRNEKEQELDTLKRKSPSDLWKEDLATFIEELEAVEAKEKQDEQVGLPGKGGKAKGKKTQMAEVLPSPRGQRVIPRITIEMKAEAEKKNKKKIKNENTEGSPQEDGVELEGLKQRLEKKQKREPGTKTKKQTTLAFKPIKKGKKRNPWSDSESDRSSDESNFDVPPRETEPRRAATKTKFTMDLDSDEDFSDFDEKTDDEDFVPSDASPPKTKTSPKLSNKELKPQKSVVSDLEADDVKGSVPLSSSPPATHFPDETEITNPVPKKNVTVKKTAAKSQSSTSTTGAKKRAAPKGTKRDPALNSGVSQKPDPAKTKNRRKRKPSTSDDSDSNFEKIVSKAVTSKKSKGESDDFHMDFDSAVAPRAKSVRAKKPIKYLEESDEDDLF

On to `CCN(CC)CCNc1nccc2c1ccc1c3cc(OC)c(OC)cc3cnc21`, for which the outcome (with Calf thymus DNA [1]; in assay [2]) was Active. In the assay with L1210, this compound had an IC50 of 1770 nM. The ΔTm in the assay with Calf thymus DNA [3] was 9 °C.
Turning to `CCN(CC)CCCNc1nccc2c1ccc1c3cc(OC)c(OC)cc3cnc21`, the outcome in assay [2] was Active. In addition, the IC50 in the assay on L1210 came out at 3700 nM.
For `COc1cc2cnc3c4ccc(NCCN(C)C)nc4ccc3c2cc1OC`, the outcome (in the assay with Calf thymus DNA [1]; in assay [2]; in the assay on Calf thymus DNA [5]; in assay [6]) was Active. In addition, in assay [4], the inhibition result is “inactive”. The compound further came in with an IC50 in the assay with L1210 of 1730 nM. Besides, in the assay with Calf thymus DNA [3], the ΔTm was 12 °C.
With `c1cc2c(ccc3c4cc5c(cc4cnc23)OCO5)cn1`, half-maximal inhibition in the assay on L1210 (IC50) was put at 4400 nM. That is a single-digit micromolar value.
Consider `CCN(CC)CCNc1ccc2c(ccc3c4cc5c(cc4cnc23)OCO5)n1`, for which the outcome (in the assay with Calf thymus DNA [1]; in assay [2]; in the assay on Calf thymus DNA [5]; in assay [6]) was Active. Also, the result in assay [4] was inactive. For the same compound, in the assay with L1210, half-maximal inhibition (IC50) was put at 1740 nM. For the same compound, the ΔTm in the assay with Calf thymus DNA [3] amounted to 5 °C.
In turn, `COc1cc2cnc3c4ccnc(Cl)c4ccc3c2cc1OC` gave an IC50 in the assay with L1210 of 4300 nM.
On to `CCN(CC)CCNc1ccc2c(ccc3c4cc(OC)c(OC)cc4cnc23)n1`, for which the outcome (with Calf thymus DNA [1]; in assay [2]; with Calf thymus DNA [5]) was Active. Besides, half-maximal inhibition with L1210 (IC50) required 960 nM. The thermal shift (ΔTm) with Calf thymus DNA [3] worked out at 5 °C.
In the case of `CCN(CC)CCCNc1ccc2c(ccc3c4cc(OC)c(OC)cc4cnc23)n1`, the outcome (in the assay on Calf thymus DNA [1]; in assay [2]; with Calf thymus DNA [5]) was Active. The compound also showed an IC50 in the assay on L1210 of 1260 nM.
As to `COc1cc2cnc3c4cccnc4ccc3c2cc1OC`, it took 7100 nM to reach half-maximal inhibition in the assay on L1210 (IC50).
For `COc1cc2cnc3c4ccnc(NCCN(C)C)c4ccc3c2cc1OC`, the outcome (with Calf thymus DNA [1]; in assay [2]) was Active. Besides, the IC50 with L1210 worked out at 3510 nM. Moreover, the ΔTm with Calf thymus DNA [3] came out at 9 °C.
As to `COc1cc2cnc3c4ccc(NCCCN(C)C)nc4ccc3c2cc1OC`, the result (in the assay on Calf thymus DNA [1]; in assay [2]; with Calf thymus DNA [5]) was Active. This compound yielded a 50% inhibitory concentration (IC50) with L1210 of 2850 nM. Moreover, in the assay on Calf thymus DNA [3], the ΔTm was 0 °C.
Take `CN(C)CCNc1ccc2c(ccc3c4cc5c(cc4cnc23)OCO5)n1`: the result (in the assay on Calf thymus DNA [1]; in assay [2]; in the assay on Calf thymus DNA [5]; in assay [6]) was Active. Also, in assay [4], the result was inactive. The compound further returned an IC50 in the assay with L1210 of 320 nM. In addition, the ΔTm in the assay on Calf thymus DNA [3] is 4 °C.
For `CN(C)CCCNc1ccc2c(ccc3c4cc5c(cc4cnc23)OCO5)n1`, the result (with Calf thymus DNA [1]; with Calf thymus DNA [7]; in assay [2]; with Calf thymus DNA [5]) was Active. In the assay with L1210, this compound came in with an IC50 of 510 nM.
Regarding `CN(C)CCCNc1nccc2c1ccc1c3cc4c(cc3cnc21)OCO4`, the outcome (with Calf thymus DNA [1]; in the assay on Calf thymus DNA [7]; in assay [2]; in assay [6]) was Active. Further, the result in assay [4] was inactive. The same compound yielded an IC50 in the assay on L1210 of 290 nM. The ΔTm in the assay with Calf thymus DNA [3] was determined as 14 °C.
As for `COc1cc2cnc3c4ccnc(NCCCN(C)C)c4ccc3c2cc1OC`, the result (with Calf thymus DNA [1]; in assay [2]) was Active. Also, half-maximal inhibition in the assay with L1210 (IC50) required 1800 nM.
With `CN(C)CCNc1nccc2c1ccc1c3cc4c(cc3cnc21)OCO4`, the result (with Calf thymus DNA [1]; in assay [2]; in assay [6]) was Active. In assay [4], the outcome was inactive. Further, in the assay with Calf thymus DNA [3], the ΔTm stood at 7 °C.
Turning to `COc1cc2c(ccc3c4cc(OC)c(OC)cc4c[n+](C)c23)cc1O` [FAGARONINE], the IC50 in the assay on L1210 came out at 6600 nM.
Same read-out and setting: to `COc1cc2cnc3c4ccncc4ccc3c2cc1OC` belongs 6600 nM.
In the case of `CCN(CC)CCCNc1ccc2c(ccc3c4cc5c(cc4cnc23)OCO5)n1`, the outcome (in the assay with Calf thymus DNA [1]; with Calf thymus DNA [7]; in assay [2]; in the assay on Calf thymus DNA [5]) was Active. The IC50 in the assay on L1210 stood at 830 nM. Further, the ΔTm with Calf thymus DNA [3] is 11 °C.
In the assay on L1210, `c1cnc2ccc3c4cc5c(cc4cnc3c2c1)OCO5` displayed a concentration for half-maximal inhibition (IC50) of 8800 nM.
